RGS4 pot – RGS4 potentiators or activators, primary screen, cell-based, HEK293 M3R inducible RGS4, calcium flux; carbachol calcium flux Fluo4; stronger effect = lower value; B-score at 10 µM; actives 0.92% (n = 310,000);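 active means B-score of the integrated calcium signal more than 4 SD below the library mean, with starting fluorescence not abnormally high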;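 further: negative B-score means reduced calcium response which marks RGS4 activation or potentiation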
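test system = HEK293 cells with stable M3R and inducible RGS4 | schedule = recording 10 s baseline at 1 Hz, 100 s post-agonist | technique = Fluo4-AM (2 µM) calcium-flux fluorescence, kinetic read | measure = Agonist-evoked peak-minus-minimum fluorescence over baseline, integrated ratio, B score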
MrgX1 antagonist – antagonists of human MrgX1 receptor, primary screen, HEK293 cells, Fluo-4 calcium flux; Mas-related G-protein coupled receptor member X1 (Homo sapiens), Q96LB2; BAM8-22 antagonism; stronger effect = lower value; B-score at 10 µM; actives 1.3% (n = 310,000); AID 588676, 2011;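 active means calcium-response B-score plate-corrected more than 3 library SD below zero, starting fluorescence within 5 deviations, no agonist response on first addition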;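 further: peak minus trough fluorescence over baseline after final BAM8-22 challenge near maximal dose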
Target sequence (Q96LB2 whole entry, looked up): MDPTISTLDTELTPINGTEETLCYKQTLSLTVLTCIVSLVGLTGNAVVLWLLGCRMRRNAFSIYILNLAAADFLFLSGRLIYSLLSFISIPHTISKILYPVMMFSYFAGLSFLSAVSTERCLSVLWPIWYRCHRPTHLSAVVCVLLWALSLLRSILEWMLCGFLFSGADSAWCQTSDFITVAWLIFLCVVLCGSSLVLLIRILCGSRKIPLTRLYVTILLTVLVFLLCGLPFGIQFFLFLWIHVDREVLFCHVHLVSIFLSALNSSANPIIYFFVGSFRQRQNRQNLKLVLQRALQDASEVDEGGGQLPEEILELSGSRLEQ
MrgX1 agonist – agonists of human MrgX1 receptor, primary screen, HEK293 cells, Fluo-4 calcium flux; B-score at 10 µM; actives 0.44% (n = 310,000); Fluo-4 calcium fluorescence, agonist mode; stronger effect = higher value; AID 588627, 2011; Mas-related G-protein coupled receptor member X1 (Homo sapiens), Q96LB2;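 active means calcium response B-score plate-corrected fluorescence ratio at least 3 library SD, with starting fluorescence B-score inside 5 SD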
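Assay system: MrgX1-expressing HEK293 cells / Amount: fifteen thousand cells per well / Doses: test compound in the initial addition of three / Timing: cells plated overnight, dye loaded 0.5 h 37 °C, 0.5 h room temperature / Technique: kinetic calcium dye fluorescence, Fluo-4 NW / Control set: positive and negative controls per plate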
RGS4 inh – RGS4 inhibitors, primary screen, cell-based, HEK293 M3R inducible RGS4, calcium flux | actives 0.45% (n = 310,000) | Regulator of G-protein signaling 4 (Homo sapiens), P49798 | B-score at 10 µM | Fluo-4 calcium flux; stronger effect = higher value; triggered by carbachol at its EC20 | AID 463165, 2010;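 active means B-score, a plate-corrected calcium signal, over three deviations above library mean, with baseline fluorescence within five deviations of library mean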;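 further: RGS4 expression induced by doxycycline in cells with stable M3 receptor; B-score is computed from the integrated fluorescence ratio over baseline after carbachol; higher B-score means a larger calcium signal and so more RGS4 inhibition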
Target sequence (P49798 whole entry, looked up): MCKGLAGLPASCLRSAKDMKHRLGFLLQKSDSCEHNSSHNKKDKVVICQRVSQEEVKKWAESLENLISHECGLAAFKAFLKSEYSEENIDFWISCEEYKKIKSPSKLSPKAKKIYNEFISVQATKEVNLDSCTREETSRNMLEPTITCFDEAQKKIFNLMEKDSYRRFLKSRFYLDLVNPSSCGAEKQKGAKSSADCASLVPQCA
MrgX1 allo act – positive allosteric modulators of MrgX1, primary screen, HEK293 cells, Fluo-4 calcium flux | Mas-related G-protein coupled receptor member X1 (Homo sapiens), Q96LB2 | FDSS; stronger effect = higher value | B-score at 10 µM | actives 0.63% (n = 310,000) | AID 588675, 2011;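 active means plate-corrected calcium response at least 3 library SD above typical, normal starting fluorescence, not activating the receptor alone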;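 further: compound read alongside a low EC10 to EC30 dose of BAM8-22 agonist; peak minus trough fluorescence over baseline measured at the second addition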
* hit, by the source's call; i = inactive; x = no result given. A selection: hits, their analogues and other compounds. The true share with any hit is near 3.5%.

SMILES	RGS4 pot	MrgX1 antagonist	MrgX1 agonist	RGS4 inh	MrgX1 allo act
COc1ccccc1NC(=O)Cc1noc(CSc2nnc(C)s2)n1	i	i	i	i	i
Cc1ccc(-c2c[n+]3c(n2-c2ccccc2)SCC3)cc1	i	i	i	i	i
CCCCn1nnnc1SCC(=O)NNC(=O)C1CCCCC1	i	-5.1*	i	i	i
COc1cc(/C=C(\C#N)C(=O)NC2CCCCC2)ccc1OCc1ccc(C(=O)O)cc1	i	i	i	i	7.6*
Cc1ccc(NC(=O)c2cc3cc(OC(F)(F)F)ccc3[nH]2)cc1	i	i	i	i	i
CCOc1ccc(C(C)=O)cc1N1C(=O)C2C3C=CC(O3)C2C1=O (configuration not stated)	i	i	32*	i	i
S=C(Nc1ccccc1)Nc1ccc(Cl)cc1Cl	i	i	i	i	i
CCCN1C(=O)/C(=C/C=C2\N(CC)c3ccccc3C2(C)C)SC1=S	i	i	i	i	12*
CCn1c2ccc(F)cc2c2nnc(SCCN3CCCCC3)nc21	-7*	i	i	i	i
CCCCCCCCCCCCCCCC[n+]1cccc(C(=O)N(CC)CC)c1	-9.9*	i	i	i	i
CCOC(=O)c1c(C)[nH]c(C2=NNC(=Nc3cccc(Cl)c3)SC2)c1C	i	i	i	i	22*
CN1CCN(C(=O)CSc2nc(-c3cccs3)ccc2C#N)CC1	i	i	46*	i	i
COc1ccccc1C(=O)Nc1nnc(-c2ccccc2)s1	i	i	i	i	i
O=C(Nc1cccc(C(F)(F)F)c1)c1ccc2nc(-c3ccco3)c(-c3ccco3)nc2c1	i	-5.6*	i	i	i
COc1cc(/C=C2/SC(=Nc3ccc(O)cc3)NC2=O)ccc1O	i	-5*	i	i	i
Cc1cccc(NC(=O)C2CCN(C(=O)NCc3ccccc3)CC2)c1C	i	i	i	i	i
COc1ccc(OCC(=O)Nc2ccccc2N2CCN(C)CC2)cc1	i	i	i	i	i
COc1ccc(OC)c(C2C3CN(C(C)C)CC=C3C(C#N)=C(N)C2(C#N)C#N)c1 (configuration not stated)	i	i	27*	i	i
COc1cc(OC)c(OC)cc1/C=C1\Oc2cc(OS(C)(=O)=O)ccc2C1=O	i	-7.4*	i	i	i
Cn1c(SCc2ccccn2)nc2c1c(=O)[nH]c(=O)n2C	i	i	i	i	i
O=C(O)CSCC(=O)N(Cc1ccccc1)c1nc(-c2ccccc2)c(-c2ccccc2)s1	i	-4.7*	i	i	i
COc1cccc(OC)c1C(=O)NC(=S)NNC(=O)[C@H]1C[C@@H]1c1ccccc1	i	i	i	i	i
O=C(OC1CCOC1=O)C1CCN(S(=O)(=O)c2ccc(Cl)c(C(F)(F)F)c2)CC1 (configuration not stated)	i	i	i	i	i
Cc1ccc(CSCc2ccc(C(=O)NCCCN3CCOCC3)o2)cc1	i	i	i	i	6.7*
CCC(=NC(C)c1ccccc1)c1c(O)n(C)c(=O)n(C)c1=O (configuration not stated)	i	-7.4*	i	i	i
SMILES	RGS4 pot	MrgX1 antagonist	MrgX1 agonist	RGS4 inh	MrgX1 allo act
CCCCCn1nc(C)c(/C=N/NC(=O)c2ccoc2C)c1C	i	i	i	i	i
CCN=c1scc(-c2ccccc2)n1/N=C/c1ccccn1	i	i	i	i	12*
CCCCCCCC(=O)NNC(=O)Cc1ccccc1	i	-6.9*	i	i	i
COc1cc(/C=C2\C(=N)N3N=C(S(C)(=O)=O)SC3=NC2=O)cc(OC)c1OCCOc1ccc(C)cc1	i	i	i	i	i
CN(C)c1ccc(/C=C/c2nc3ccccc3c(=O)n2CCO)cc1	i	i	32*	i	i
COc1ccc(CC(=O)Nc2ccc(N3CCCC3)c(C)c2)cc1	i	i	i	i	i
C=C[C@@]1(C)CC(=O)[C@]2(O)[C@@]3(C)[C@@H](O)CCC(C)(C)[C@@H]3[C@H](O)[C@H](OC(C)=O)[C@@]2(C)O1	i	i	i	i	10*
Cc1cc(C)n(C(=O)/C=C/c2cccs2)n1	i	i	i	i	i
CCc1ccc(S(=O)(=O)Nc2ccc(Br)cn2)cc1	i	i	i	i	i
COc1ccccc1CNC(=O)CCCC(=O)n1nc(C)c2ccccc21	i	i	i	i	i
CCOc1ccc2nc(NCCNC(=O)C3CC3)c(C)cc2c1	i	i	i	i	i
CCOC(=O)Cc1csc(Nc2ccc(Cl)cc2)n1	i	i	i	i	i
Cc1ccccc1NC(=S)N1CCN(Cc2ccc3c(c2)OCO3)CC1	i	i	i	i	i
O=C(COC(=O)c1ccccc1NS(=O)(=O)c1cc([N+](=O)[O-])ccc1Cl)c1ccccc1	i	i	32*	i	i
C1COCCNCCOCCOCCOCCN1	i	i	i	i	i
COCCNC(=O)C(c1ccc(C)cc1)N(C(=O)CCC(=O)Nc1ccccn1)c1ccc(C)cc1 (configuration not stated)	i	i	i	i	i
Cc1ccc(S(=O)(=O)c2cc3c(=O)n4ccccc4nc3n(CCc3ccccc3)c2=N)cc1	-7.2*	i	i	i	i
CCOC(=O)c1ccc(NC(=S)NNC(=O)COC)cc1	i	-7.9*	i	i	i
Cc1ccccc1OCC(=O)NCCS(=O)(=O)N1CCN(c2ccc(F)cc2)CC1	i	i	i	i	i
C=CCn1c(SCCCCCC)nc(O)cc1=O	i	i	i	i	i
CCC1CN(C(=O)NCc2ccc(C)cc2)c2cc(Cl)ccc2O1 (configuration not stated)	i	i	i	i	i

Bioassay records deposited in PubChem BioAssay by Johns Hopkins Ion Channel Center.
